Data set [1] is described as follows: Cytotoxicity against human PANC1 cells by MTT assay. The format is functional, cell-based. The conditions noted are these: PANC-1. (In general: Formazan colour is commonly taken as a measure of viable cells.)
Data set [2] can be described thus: Cytotoxicity against human PC3 cells by MTT assay. The format is functional, cell-based. The following applies: PC-3.
Data set [3] can be described thus: Cytotoxicity against human HCT116 cells by MTT assay. The conditions noted are these: HCT-116. The format is functional, cell-based.
In data set [4] the test system is PANC-1. As to the kind of experiment: Inhibition of cell migration in human PANC1 cells at 2 and 4 microM after 48 hrs by wound healing assay. Format: functional, cell-based. Summed up:
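Scratch wound made in PANC-1 monolayer; cells treated with compound at 2.0 and 4.0 μM, DMSO vehicle control; wound area photographed at 20× magnification at 0 h and after incubation; statistics from three independent experiments.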

Data set [5] relates to PANC-1. As to the kind of experiment: Inhibition of colony formation in human PANC1 cells at 2 and 4 uM for 5 days by crystal violet staining based microscopic analysis. The format is functional, cell-based. Summed up:
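PANC-1 seeded at 1 × 10^3 cells/well, treated with compound alongside DMSO for 5 days; crystal violet-stained colonies counted in random fields and imaged under inverted microscope (20×); three independent experiments.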

The subject of data set [6] is PANC-1. As to the kind of experiment: Inhibition of cell invasion in human PANC1 cells at 2 and 4 uM for 24 hrs by matrigel invasion assay. The format is functional, cell-based. An outline of the steps: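 Boyden chamber matrigel invasion: PANC-1 treated 24 h with compound (2.0 and 4.0 μM); invaded cells counted in five random fields per group under inverted microscope (20×); three independent experiments, p < 0.05.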

In data set [7] the test system is PANC-1. As to the kind of experiment: Inhibition of cell invasion in human PANC1 cells by 3D invasion assay in presence of neutralized collagen. Format: functional, cell-based. An outline of the steps: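 PANC-1 mixed with neutralized collagen, spotted centrally in wells and solidified as a cell-collagen hemisphere; fresh medium with or without compound added; invasion beyond the original collagen boundary scored against DMSO-treated cells.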

The subject of data set [8] is PANC-1. As to the kind of experiment: Antimetastatic activity in human PANC1 cells at 2 and 4 uM after 24 hrs by fluorescent gelatin degradation assay. Format: functional, cell-based. Summed up:
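PANC-1 grown 24 h on coverslips coated with cross-linked FITC-conjugated gelatin in presence of compound; matrix degradation spots visualized by fluorescence and degraded area highlighted by image analysis.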

Data set [9] can be described thus: Downregulation of MMP-2 expression in human PANC1 cells at 2 and 4 uM by western blot analysis. The format is functional, cell-based. The conditions noted are these: PANC-1. Summed up:
(§1)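 PANC-1 seeded in six-well plates and treated with indicated compound concentrations; whole-cell lysates probed for target proteins by Western blotting.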
(In general: A western blot detects proteins with antibodies after separation by electrophoresis.)

The nature of data set [10]: Downregulation of MMP-9 expression in human PANC1 cells at 2 and 4 uM by western blot analysis. The following applies: PANC-1. Format: functional, cell-based. An outline of the steps:
as §1

The nature of data set [11]: Upregulation of TIMP1 expression in human PANC1 cells by western blot analysis. The format is functional, cell-based. The following applies: PANC-1. An outline of the steps:
as §1

The nature of data set [12]: Upregulation of E-cadherin expression in human PANC1 cells at 2 and 4 uM by western blot analysis. The format is functional, cell-based. The following applies: PANC-1. An outline of the steps: as §1
Data set [13] relates to PANC-1. Description: Inhibition of PI3K-mediated Akt phosphorylation at S473 residue in human PANC1 cells by western blot analysis. Format: cell-based. An outline of the steps:
as §1

The nature of data set [14]: Downregulation of PI3K-p85 alpha expression in human PANC1 cells by western blot analysis. The conditions noted are these: PANC-1. Format: functional, cell-based. Summed up:
as §1

The nature of data set [15]: Downregulation of PI3K-p110 alpha expression in human PANC1 cells by western blot analysis. The conditions noted are these: PANC-1. The format is functional, cell-based. Summed up:
as §1

Data set [16] is described as follows: Downregulation of NF-kappaB expression in human PANC1 cells by western blot analysis. The format is functional, cell-based. The following applies: PANC-1. Summed up: as §1
A short description of data set [17]: Downregulation of S6K expression in human PANC1 cells at 2 and 4 uM by western blot analysis. The format is functional, cell-based. The following applies: PANC-1. Summed up:
as §1

Data set [18] is described as follows: Effect on total mTOR expression in human PANC1 cells at 2 and 4 uM by western blot analysis. The conditions noted are these: panc-1. Format: cell-based. An outline of the steps: as §1
The subject of data set [19] is PANC-1. Description: Inhibition of PI3K-mediated mTOR phosphorylation in human PANC1 cells at 2 and 4 uM by western blot analysis. Format: cell-based. Summed up: as §1

Structures are written as SMILES. The source made the active and inactive calls. No cut-off for these calls is given here.

As for `CCC(/C=C/C(=O)N[C@@H](Cc1ccccc1)C(=O)OC)=C\c1ccc2c(c1)OCO2`, the IC50 – broadly, the concentration that inhibits the measured activity by half – is greater than 100 µM in [1], 41.9 µM in [2] and 48.3 µM in [3].

`CCCCC(=O)NC1(CC(=O)NNc2ccccc2)CCN(C(=O)/C=C/C(=C/c2ccc3c(c2)OCO3)CC)CC1`: the IC50 in data set [1] is 4 µM; in data set [2], 15 µM; in data set [3], greater than 100 µM. Besides, the inhibition entry (with PANC-1 [4]; in the data set with PANC-1 [5]; in the data set on PANC-1 [6]; with PANC-1 [8]; in [9]; in data set [10]) was “Active” in each case. The inhibition entry (in data set [17]; in the data set with PANC-1 [19]) was “Active” throughout. In addition, the inhibition entry (in the data set on PANC-1 [7]; in the data set with PANC-1 [13]; in data set [14]; in data set [15]; in data set [16]) was “Dose-dependent effect” throughout. Further, the Activity entry in [11] is “Dose-dependent effect”; in data set [18] it was “Non-toxic”. The result in [12] was Active.

Turning to `CCC(/C=C/C(=O)N1CCC[C@H]1C(=O)OC)=C\c1ccc2c(c1)OCO2`, the values for the IC50 in data set [1], in [2] and in data set [3] were 42.2 µM, 16 µM and 49.8 µM, respectively.

As to `CCC(/C=C/C(=O)N[C@@H](C)C(=O)OC)=C\c1ccc2c(c1)OCO2`, the results for the IC50 in [1], in data set [2] and in data set [3] were 6.7 µM, 43.5 µM and 47.1 µM, respectively.

With `CCC(/C=C/C(=O)O)=C\c1ccc2c(c1)OCO2`, the concentration for half-maximal inhibition (IC50) in [1], in [2] and in data set [3] was greater than 100 µM each time.

Turning to `CCC(/C=C/C(=O)NC1(CC(=O)OC)CCCCC1)=C\c1ccc2c(c1)OCO2`, the figures for the IC50 in data set [1], in data set [2] and in data set [3] were greater than 100 µM, 20 µM and greater than 100 µM, respectively.

Turning to `CCC(/C=C/C(=O)NCC1(CC(=O)OC)CCCCC1)=C\c1ccc2c(c1)OCO2`, the IC50 was determined as 10 µM in [1], 45.2 µM in data set [2] and 47.6 µM in data set [3].

The values are drawn from ChEMBL document CHEMBL3739398, “Inhibition of Invasion in Pancreatic Cancer Cells by Conjugate of EPA with β(3,3)-Pip-OH via PI3K/Akt/NF-kB Pathway” (ACS Med Chem Lett, 2015).
